In ChEMBL document CHEMBL1944638, “Quinol derivatives as potential trypanocidal agents” (Bioorg Med Chem, 2012):

Key:
[1] = Selectivity ratio of EC50 for human MRC5 cells to EC50 for blood stream form of Trypanosoma brucei; type: ADME, cell-based; settings: read-out: Ratio EC50
Outline: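 Ratio of EC50 in human MRC5 cells over EC50 in bloodstream-form T. brucei, both from 96-well HTS whole-cell assays. Each EC50 is the arithmetic mean of independent determinations, reported with SD and number of repeats.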

MRC5 = assay: Cytotoxicity against human MRC5 cells after 3 days by resazurin-based fluorescence assay; type: cell-based; settings: MRC5, 72 h
Outline: (§1)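 96-well HTS whole-cell assay against bloodstream-form T. brucei and human MRC5 cells. EC50 values are the arithmetic mean of independent determinations, with SD and number of repeats. Species selectivity is EC50 (MRC5)/EC50 (T. brucei).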

Trypanosoma brucei = assay: Antitrypanosomal activity against blood stream form of Trypanosoma brucei after 69 hrs by resazurin-based fluorescence assay; type: functional, organism-based; outline: as §1

Row | SMILES | selectivity ratio [1] | EC50 (MRC5) [nM] | EC50 (Trypanosoma brucei) [nM]
1 | COc1ccc(Cn2cc(C3(O)C=CC(=O)C=C3)nn2)cc1 | 3 | – | –
2 | O=C1C=CC(O)(c2nc3ccccc3s2)C(Cl)=C1 (configuration not stated) | 1 | – | –
3 | Nc1nc(N)nc(NCCCOC(=O)CCc2ccc(S(=O)(=O)n3c(C4(O)C=CC(=O)C=C4)cc4ccccc43)cc2)n1 | 2.7 | – | –
4 | O=C1C=CC(O)(c2cc3ccccc3n2S(=O)(=O)c2ccc(CCCN3CCOCC3)cc2)C=C1 | 3 | – | –
5 | N=C(N)c1ccc(-n2cc(C3(O)C=CC(=O)C=C3)nn2)cc1 | > 5 | > 50000 | –
6 | COc1ccc(-n2cc(C3(O)C=CC(=O)C=C3)nn2)cc1 | 2 | 310 | 130
7 | O=C1C=CC(O)(c2cn(-c3ccc4ncsc4c3)nn2)C=C1 | 3 | – | –
8 | CC(=O)OC[C@H]1O[C@@H](n2cc(C3(O)C=CC(=O)C=C3)nn2)[C@H](OC(C)=O)[C@@H](OC(C)=O)[C@H]1OC(C)=O | > 5 | – | –
9 | CN1CCN(CCCc2ccc(S(=O)(=O)n3c(C4(O)C=CC(=O)C=C4)cc4ccccc43)cc2)CC1 | 3 | – | –
10 | O=C1C=CC(O)(c2cc3ccccc3n2S(=O)(=O)c2ccc(CCC(=O)N3CCOCC3)cc2)C=C1 | 2 | – | –
11 | O=C1C=CC(O)(c2cc3ccc(F)cc3n2S(=O)(=O)c2ccccc2)C=C1 | 2 | 170 | 100
12 | O=C1C=CC(O)(c2cc3ccccc3n2S(=O)(=O)c2ccccc2)C=C1 | 2 | 110 | 53
13 | CCOC(=O)Nc1ccc(S(=O)(=O)n2c(C3(O)C=CC(=O)C=C3)cc3ccccc32)cc1 | 2 | – | –
14 | CN1CCN(C(=O)CCc2ccc(S(=O)(=O)n3c(C4(O)C=CC(=O)C=C4)cc4ccccc43)cc2)CC1 | 3 | – | –
15 | O=C1C=CC(O)(c2cc3cnccc3n2S(=O)(=O)c2ccccc2)C=C1 | 2 | – | –
16 | O=C1C=CC(O)(c2nc3ccccc3s2)C=C1 | 2 | 180 | 77
17 | O=C1C=CC(O)(c2cn(CCC(=O)Nc3ccccc3)nn2)C=C1 | 7 | – | –
18 | O=C1C=CC(O)(c2cc3ccccc3n2S(=O)(=O)c2ccc(CCC(=O)O)cc2)C=C1 | 4.5 | – | –
19 | Cc1ccc(S(=O)(=O)n2c(C3(O)C=CC(=O)C=C3)cc3ccncc32)cc1 | 2 | – | –
20 | Nc1nc(N)nc(NCCCNC(=O)CCc2ccc(S(=O)(=O)n3c(C4(O)C=CC(=O)C=C4)cc4ccccc43)cc2)n1 | 5.6 | – | –
21 | Nc1nc(N)nc(-n2cc(C3(O)C=CC(=O)C=C3)nn2)n1 | > 8 | > 50000 | –
22 | Oc1ccc(-c2nc3ccccc3s2)cc1 | – | > 50000 | > 50000
23 | O=C1C=CC(O)(C#Cc2ccc(CC(=O)Nc3ccccc3)cc2)C=C1 | 0.3 | – | –
24 | COC(=O)CCc1ccc(S(=O)(=O)n2c(C3(O)C=CC(=O)C=C3)cc3ccccc32)cc1 | 2 | – | –
25 | O=C1C=CC(O)(c2cc3ccccc3n2S(=O)(=O)c2ccc(CCCO)cc2)C=C1 | 2 | – | –
26 | O=C1C=CC(O)(c2ccccc2)C=C1 | 2 | 1700 | 750
27 | CC(=O)NCCc1ccc(S(=O)(=O)n2c(C3(O)C=CC(=O)C=C3)cc3ccccc32)cc1 | 3 | – | –
28 | CS(=O)(=O)c1ccc(S(=O)(=O)n2c(C3(O)C=CC(=O)C=C3)cc3ccccc32)cc1 | 2 | – | –
29 | C#CC1(O)C=CC(=O)C=C1 | 1 | – | –
